From PubChem BioAssay
Shown are actives, neighbours in structure and some others; about 1.3% of the full set was active somewhere.
TAG inh – inhibitors of triacylglycerol accumulation, primary screen, cell-based, uHTS, fluorescence, H9c2; actives 0.66% (n = 230,000); inhibition, % at 12.5 µM; H9c2 cells, Nile Red lipid (TAG) fluorescence; cells loaded with 200 µM oleic acid;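 active = pattern-corrected inhibition of lipid staining of at least 50% with the nuclear-stain viability signal not falling by more than 50%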;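 also: 0% = DMSO wells and 100% = triacsin C control wells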
GSK3B inh – human GSK3beta kinase inhibitors, primary screen, biochemical, cell-free homogeneous, HTS; Glycogen synthase kinase-3 beta (Homo sapiens), P49841; GST-GSK3beta kinase, ADP-Glo luminescence, 60 min; active compounds read low; activity score (negative = inhibition), % at 10 µM; actives 0.038% (n = 300,000);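 active = more than half of replicate wells score below -50%, meaning over 50% inhibition versus plate controls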;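 also: 0% = median DMSO wells and -100% = median GW8510 positive control wells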
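test system = GST-tagged human GSK3beta kinase, cell-free | reagent = 25 µM ATP with peptide substrate | dosing = one dose of 10 µM per compound | schedule = 60 min reaction, RT | detection = luminescent ADP-Glo measurement of ADP formed | control set = DMSO neutral wells and GW8510 at 20 µM as positive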
GSK3 alpha inh – blockers of GSK3A enzyme activity – biochemical, luminescence, cell-free homogeneous, HTS, primary screen | GSK-3 alpha kinase, ADP-Glo luminescence, 60 min | inhibition, % at 10 µM | actives 0.1% (n = 320,000) | AID 2650, 2010;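 active = more than half of replicates show inhibition above 20%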;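 also: GST-tagged GSK-3 alpha with peptide substrate and 25 µM ATP; 0% = DMSO neutral wells and 100% = GW8510 positive control wells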
Target sequence (P49840 whole entry, looked up): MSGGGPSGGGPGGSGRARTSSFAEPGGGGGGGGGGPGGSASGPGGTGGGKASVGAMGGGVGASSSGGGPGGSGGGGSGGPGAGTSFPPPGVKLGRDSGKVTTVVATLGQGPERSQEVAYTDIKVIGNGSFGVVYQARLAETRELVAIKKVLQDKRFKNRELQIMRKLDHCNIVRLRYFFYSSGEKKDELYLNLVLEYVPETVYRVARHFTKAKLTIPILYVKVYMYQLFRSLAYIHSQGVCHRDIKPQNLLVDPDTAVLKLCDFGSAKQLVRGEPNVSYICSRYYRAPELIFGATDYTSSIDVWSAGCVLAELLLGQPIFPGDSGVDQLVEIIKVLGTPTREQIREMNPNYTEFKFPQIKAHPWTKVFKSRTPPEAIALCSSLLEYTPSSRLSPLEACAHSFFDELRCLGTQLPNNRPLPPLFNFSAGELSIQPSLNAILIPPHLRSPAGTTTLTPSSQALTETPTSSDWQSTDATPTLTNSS
LANA-H2B inh – blockers of LANA interaction with H2A/H2B – biochemical, FP readout, HTS, primary screen. cell-free LANA-H2A/H2B peptide, fluorescence polarization. inhibition, % (no concentration beside the values). AID 2629, 2010. actives 0.6% (n = 320,000); in the data active = inhibition mostly above about 10%, no sharp cut-off; inactive = mostly below about 6.7%
Lipid droplet – inhibitors of hepatocyte lipid droplet formation, primary screen, imaging, high-throughput imaging, BODIPY stain; AML12 mouse hepatocytes, oleate lipid droplets; inhibition, % at 6.5 µM; AID 1656, 2009; actives 0.4% (n = 240,000);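 active = lipid droplet intensity inhibited by at least 50%, with more than 500 cells counted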
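Technique: fluorescence imaging, 20x objective, two fields per well / Assay system: AML12 hepatocytes (mouse) / Measure: % inhibition of lipid droplet signal / Doses: 6.5 µM single-point dosing / Incubation: overnight exposure / Reagent: 100 µM oleic acid challenge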
STK33 inh – inhibitors of purified STK33 kinase, primary screen, biochemical, ADP-Glo luminescence, homogeneous, cell-free; Serine/threonine-protein kinase 33 (Homo sapiens), Q9BYT3; MBP phosphorylation; inhibition, % at 10 µM; actives 0.073% (n = 320,000); AID 2661, 2010;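 active = inhibition at or above 25%, using the most active replicate where run in duplicate; inactive = inhibition below 25%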
TAG conf – triacylglycerol accumulation inhibitors, retest, confirmation, cell-based, single concentration, Nile Red fluorescence, H9c2; inhibition, % at 12.5 µM; actives 71% (n = 990); shares compounds with TAG inh; AID 651629, 2012; H9c2 lipid accumulation; cells loaded with 200 µM oleic acid;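 active = mean inhibition across replicates of 40% or more; inactive = mean inhibition below 40%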;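 also: plate controls were DMSO only wells for no effect and Triacsin C treated wells for full effect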
* marks the source's active call; other numbers are inactive results; · = not tested or not shown.

SMILES	TAG inh	GSK3B inh	GSK3 alpha inh	LANA-H2B inh	Lipid droplet	STK33 inh	TAG conf
Cc1cccc(N2CCCn3c2nc2c3c(=O)[nH]c(=O)n2C)c1	·	-5.1	-0.2	2.8	·	-1.9	·
CCc1c(C2(O)CCCCC2)[nH]c2cnccc12	51.3*	·	2.1	8.0	·	-0.9	13.1
CCC(C)(C)NC(=O)C(c1ccc(C)cc1)N(Cc1ccco1)C(=O)CCC(=O)Nc1nccs1 (centres undefined)	66.0*	-6.4	-1.6	2.9	9.2	1.2	65.0*
CC(C)c1ccc(NC(=O)Nc2nc(C(N)COCc3ccccc3)cs2)cc1 (centres undefined)	83.4*	·	·	·	·	·	101.5*
CCn1c(=O)n(CC)c2cc(S(=O)(=O)Nc3ccccc3C)c(C)cc21	·	0.0	-1.2	-2.3	40.4	-1.9	·
O=C(c1ccc(-c2ccccc2)cc1)C1CCCN(C(=O)Cn2cncn2)C1 (centres undefined)	27.6	3.6	-0.3	-5.3	8.1	-0.7	·
O=[N+]([O-])c1cc(Cl)cc(/C=N\Nc2ccccn2)c1O	0.6	-5.3	1.7	10.6	·	-0.1	·
C[C@@H]1CN([C@@H](C)CO)C(=O)c2cccc(NC(=O)Nc3ccc(F)cc3)c2O[C@@H]1CN(C)Cc1ccc(Oc2ccccc2)cc1	72.8*	·	-1.7	6.1	·	-0.3	80.7*
CCOc1ccc(CCNC(=O)CN2CCN(Cc3ccccc3F)C2=O)cc1OCC	60.2*	0.7	1.0	2.6	·	0.1	42.2*
COC(=O)c1cc(NC(=O)c2c(Cl)nc3sccn23)cc(C(=O)OC)c1	69.7*	1.8	-2.7	-9.5	·	-1.3	87.0*
Cc1ccc(CNc2nc(NC(C)C)nc3ccsc23)c(C)c1	0.6	·	·	·	·	·	·
CC(C)C[C@@H](CN1CCCC1CN1C(=S)NC[C@@H]1Cc1ccc(O)cc1)N1C[C@H](Cc2ccccc2)N(CC2CCCCC2)C1=S (some centres undefined)	53.0*	·	·	·	·	·	72.6*
O=[N+]([O-])c1cccc(C=NNC(=S)NC23CC4CC(CC(C4)C2)C3)c1	-48.1	·	·	·	·	·	·
COc1ccc(-c2sc3cc4c(cc3c2C#CCO)OCO4)cc1	-45.7	·	0.0	8.2	·	0.3	·
O=C(Nc1ccccc1)c1nc[nH]c1C(=O)NCCCCCCNC(=O)c1[nH]cnc1C(=O)Nc1ccccc1	65.2*	·	-4.7	-3.0	·	-0.4	72.8*
C=CCN(CC(=O)Nc1c(C)cccc1CC)C(=O)SCCC	·	1.1	·	-5.3	40.6	-0.8	·
O=C(c1ccoc1)N1CCN(c2cc(-c3cccc(F)c3)nc3cc(-c4cccc(Cl)c4)nn23)CC1	56.7*	·	·	·	·	·	49.0*
CCOC(=O)C1=C(C)NC(C)=C(C(=O)OCC)C1C(=O)OCC(N)=O	-2.1	3.2	-4.4	-1.3	25.9	0.7	·
Cc1ccccc1C(=O)NC1CC2CCCC(C1)N2C(=O)Nc1ccccc1 (centres undefined)	·	1.3	-1.7	1.2	-1.2	-0.9	·
O=[N+]([O-])c1cccc(S(=O)(=O)N2CN(c3ccc(Br)cc3)c3nc4ccccc4nc32)c1	62.3*	·	-2.3	1.9	·	-0.6	49.0*
c1ccc2c(c1)NC(c1ccncc1)n1c-2nc2ccccc21 (centres undefined)	52.6*	-9.2	-16.4	-0.4	10.1	-1.1	13.8
